{"data": "Results gathered from unrelated publications", "target": "Homeodomain-interacting protein kinase 1 (HIPK1, Homo sapiens, UniProt Q86Z02)", "note": "Protocols differ between the studies behind these lines."}
{"SMILES": "COc1ncc2cc3ccccc3nc2c1C#N", "read-out": "cell-free assay", "technique": "competition with immobilised ligand", "concentration": "5 µM", "remaining binding [%]": 81}
{"SMILES": "CC(=O)C1=C(C)N(c2cccc(C(F)(F)F)c2)C(=O)N[C@@H]1c1ccc(C#N)nc1", "read-out": "cell-free assay", "technique": "competition with immobilised ligand", "concentration": "1 µM", "remaining binding [%]": 72.6}
{"SMILES": "COc1cc(Nc2nccc(-c3cnn4nc(OC)ccc34)n2)cc(C(F)(F)F)c1", "read-out": "binding", "technique": "competition with immobilised ligand", "concentration": "1 µM", "remaining binding [%]": 31}
{"SMILES": "Cc1cnc(Nc2ccc(C(=O)N3CCC(N4CCCC4)CC3)cc2)nc1-c1cc2ccccc2s1", "read-out": "binding", "technique": "competition with immobilised ligand", "concentration": "1 µM", "remaining binding [%]": 2.2}
{"SMILES": "CNC(=O)[C@@H]1CC[C@@H](n2c(-c3ccc4cnccc4c3)nc3ccc(C(=O)NCc4cccc(C(N)=O)c4)cc32)C1", "read-out": "binding", "technique": "competition with immobilised ligand", "concentration": "1 µM", "remaining binding [%]": 85}
{"SMILES": "Cc1c(C(=O)O)cc(-c2ccc(C3CCNCC3)cc2)c2ccc(-c3ccc(C(F)(F)F)cc3)cc12", "read-out": "binding", "technique": "competition with immobilised ligand", "concentration": "1 µM", "remaining binding [%]": 100}
{"SMILES": "N[C@@H]1CCN(c2nccc(-c3cnn4ncccc34)n2)C1", "read-out": "binding", "concentration": "1 µM", "remaining binding [%]": 43}
{"SMILES": "COc1cnc(Nc2cccc(S(N)(=O)=O)c2)nc1N1CCN(c2ccccc2)CC1", "read-out": "binding", "technique": "competition with immobilised ligand", "concentration": "1 µM", "remaining binding [%]": 98}
{"SMILES": "C[C@@H]1CCN(c2nccc(-c3cnn4ncccc34)n2)C1", "read-out": "binding", "concentration": "1 µM", "remaining binding [%]": 52}
{"SMILES": "O=C(Nc1c[nH]nc1C(=O)NC1CCNCC1)c1cc(F)cc(F)c1", "read-out": "binding", "technique": "competition with immobilised ligand", "concentration": "1 µM", "remaining binding [%]": 33}
{"SMILES": "FC(F)(F)Oc1cccc(-c2cnc3ccc(-c4ccncc4)nn23)c1", "read-out": "cell-free assay", "technique": "competition with immobilised ligand", "concentration": "5 µM", "remaining binding [%]": 0.15}
{"SMILES": "Nc1ncc2c(n1)-c1c([nH]c3ccc(C#CC4CC4)cc13)CCCC2", "read-out": "binding", "technique": "competition with immobilised ligand", "concentration": "1 µM", "remaining binding [%]": 87}
{"SMILES": "C[C@H](NC(=O)c1cnc2n1[C@](C)(Cc1ccc(C#N)cc1)C(=O)N2c1cc(Cl)c(F)c(Cl)c1)C(=O)NC1(c2ccccn2)CC1", "read-out": "cell-free assay", "technique": "competition with immobilised ligand", "concentration": "1 µM", "remaining binding [%]": 97}
{"SMILES": "COc1ccnn2ncc(-c3ccnc(N(C)C)n3)c12", "read-out": "binding", "concentration": "1 µM", "remaining binding [%]": 55}
{"SMILES": "COc1ccc2cc(OCC3(C(=O)O)CN(C(=O)c4ccc(F)cc4)C3)ccc2c1", "read-out": "cell-free assay", "technique": "competition with immobilised ligand", "concentration": "1 µM", "remaining binding [%]": 100}
{"SMILES": "CN(C)c1nccc(-c2cnc3ncccn23)n1", "read-out": "binding", "concentration": "1 µM", "remaining binding [%]": 44}
{"SMILES": "O=C(c1ccc(Nc2ncc(Cl)c(-c3ccc(Cl)s3)n2)cc1)N1CCC(N2CCCC2)CC1", "read-out": "binding", "technique": "competition with immobilised ligand", "concentration": "1 µM", "remaining binding [%]": 1.3}
{"SMILES": "CCCCN(CCCC)C(=O)CN1C[C@@H](c2cc(OC)c3c(c2)OCO3)[C@H](C(=O)O)[C@H]1CC(C)(C)CCC", "read-out": "cell-free assay", "technique": "competition with immobilised ligand", "concentration": "1 µM", "remaining binding [%]": 77.3}
{"SMILES": "O=C(NCCCN1CCOCC1)c1ccc(Nc2nccc(-c3cc4ccccc4s3)n2)cc1", "read-out": "binding", "technique": "competition with immobilised ligand", "concentration": "1 µM", "remaining binding [%]": 36}
{"SMILES": "CS(=O)(=O)NCC[C@H](NC(=O)c1cncc2c1cnn2-c1ccc(F)cc1)c1ccnc(S(C)(=O)=O)c1", "read-out": "cell-free assay", "technique": "competition with immobilised ligand", "concentration": "1 µM", "remaining binding [%]": 100}
{"SMILES": "Cc1cnn2ncc(-c3ccnc(N(C)C)n3)c2c1", "read-out": "binding", "concentration": "1 µM", "remaining binding [%]": 39}
